Compound activity (PubChem)
Env fusion inh = inhibitors of HIV Env-mediated cell fusion | HeLa-JRFL Env/CEM21 cell fusion, luciferase | inhibition, % at 12.3 µM | 1.1% of 360,000 active | AID 651610;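 active means mean replicate inhibition score of at least 50 and every replicate individually at or above 50; inconclusive means only one of the two criteria met; inactive means mean below 50 and not all replicates reaching 50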;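 further: 0% = plate neutral controls and 100% = maraviroc near 300 nM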
Rtt109 Vps75 = C. albicans Rtt109 histone acetyltransferase inhibition | Q5AAJ8 | purified Rtt109/Vps75, ThioGlo CoA-SH fluorescence, 4 h | inhibition, % at 34.9 µM | 0.16% of 330,000 active;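 active means inhibition of at least 50% in every replicate; inconclusive means best replicate reaches 50% inhibition but some replicates fall short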
miR122 inh = inhibitors of miR-122 in Huh7 cells; Huh7 miR-122 Renilla luciferase sensor, 48 h; neutral wells = 0, positive control = 100; activation (reporter increase), % at 12.5 µM; 0.3% of 340,000 active; AID 602342;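 active means mean replicate activation score at least 90 and every replicate individually at or above 90; inconclusive means only one of the two criteria met; inactive means neither criterion met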;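 further: higher luciferase means less miR-122 activity so hits act as miR-122 inhibitors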
INS-1E GSIS act = primary screen for activators of insulin secretion dependent on glucose, INS-1E cells, GLuc reporter luminescence. INS-1E GLuc reporter insulin secretion, 2-3 h. 0.61% of 370,000 active. AID 743287. activation, % at 16.6 µM;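 active means lowest replicate activation of at least 40%, so every replicate reaches that level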;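 further: 0% = median of neutral control wells and 100% = median of IBMX positive control wells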
Cneo AK release = causes C. neoformans cell lysis. lysis activity, % at 15 µM. adenylate kinase release luminescence, 4 h; normalised: neutral wells 0, clomiphene wells 100. 0.2% of 360,000 active;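 active means mean lysis activity across replicates of at least 80%, whatever share of replicates individually reach that level; inactive means mean lysis activity below 80%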
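Test system: log-phase Cryptococcus neoformans yeast cells. Input: 5 × 10^6 yeast cells/mL. Medium: fresh YPD growth medium. Doses: single dose. Incubation: static 4 h at 37 °C with compound, 1 h detection. Measured by: luminescent adenylate kinase detection reagent. Read-out: signal increase indicating cell lysis. Benchmarks: Clomiphene.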
dFosB activator = enhances mouse delta FosB homodimer DNA binding. P13346. purified delta FosB, TAMRA-CDK5 oligo fluorescence polarization; percent of positive-control signal above neutral wells. activation, % at 25 µM. 0.99% of 340,000 active. AID 493131;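 active means mean activation above about 17%, with every replicate also reaching it, limit read from the data, passing the limit was not always enough; inconclusive means only one of the two conditions met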
Target sequence (P13346 whole entry, looked up): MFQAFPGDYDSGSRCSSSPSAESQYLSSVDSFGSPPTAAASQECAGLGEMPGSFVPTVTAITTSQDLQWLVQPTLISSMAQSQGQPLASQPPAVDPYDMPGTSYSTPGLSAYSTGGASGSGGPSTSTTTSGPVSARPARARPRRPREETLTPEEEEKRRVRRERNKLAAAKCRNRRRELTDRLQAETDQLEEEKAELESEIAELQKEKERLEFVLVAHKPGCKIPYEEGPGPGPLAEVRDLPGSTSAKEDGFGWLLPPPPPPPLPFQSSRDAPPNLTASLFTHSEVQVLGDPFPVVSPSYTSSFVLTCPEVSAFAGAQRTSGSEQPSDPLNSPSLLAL
Numbers without * were called inactive; [ ] = another dose, or the depositor's remark. Hits are enriched below; roughly 2.4% of the tested compounds scored in any of these assays.

What do the screens show for `c1ccc(Oc2ccccc2-c2cc(NCCc3cccnc3)n3nccc3n2)cc1`?
Env fusion inh: 0; miR122 inh: 0; INS-1E GSIS act: 53*; Cneo AK release: 1

What do the screens show for `C[C@H](CO)N1C[C@H](C)[C@H](CN(C)C(=O)Cc2ccccc2)OCCCC[C@H](C)Oc2ccc(NS(=O)(=O)c3ccc(F)cc3)cc2C1=O`?
Env fusion inh: -14[16.7 µM]; miR122 inh: -14[16.7 µM]; INS-1E GSIS act: -9; Cneo AK release: -4

What do the screens show for `COc1ccc(C)cc1S(=O)(=O)NCCC1=CCCCC1`?
Rtt109 Vps75: 1; miR122 inh: 93*; INS-1E GSIS act: -26; Cneo AK release: 1; dFosB activator: 3

How did COc1ccc(C(=O)C/C(=C\C(=O)c2ccc(C)cc2)c2ccccc2)cc1 do in these assays?
Env fusion inh: 103*; Rtt109 Vps75: -5; miR122 inh: 1; Cneo AK release: -2; dFosB activator: -28

How did Nc1nnc(SC2CC(=O)N(c3ccccc3)C2=O)s1 (stereo not given) do in these assays?
Env fusion inh: 58*; Rtt109 Vps75: inconclusive; miR122 inh: -4; Cneo AK release: -4; dFosB activator: 3

Results for Cc1ccc(-c2cnc(C3CC3)o2)cc1S(=O)(=O)Nc1ccccc1 ?
Rtt109 Vps75: 30; miR122 inh: 334*; Cneo AK release: -1; dFosB activator: -4

What do the screens show for `CC(C)C#Cc1cnc2c(c1)C(=O)N([C@H](C)CO)C[C@H](C)[C@H](CN(C)Cc1cccc(F)c1)O2`?
Env fusion inh: -12[16.7 µM]; miR122 inh: 14[16.7 µM]; INS-1E GSIS act: -17; Cneo AK release: 0

Results for CC1(C)Cc2c(cnn2-c2ccccc2)C(NC(=O)CCN2CCCC2=O)C1 (stereo not given) ?
Env fusion inh: 2; Rtt109 Vps75: -7; INS-1E GSIS act: 41*; Cneo AK release: 2; dFosB activator: 5

What do the screens show for `Cc1noc(C)c1S(=O)(=O)Nc1ccc2c(c1)C(=O)N([C@@H](C)CO)C[C@H](C)[C@@H](CN(C)C(=O)Cc1ccccc1)OCCCC[C@H](C)O2`?
Env fusion inh: -31[16.7 µM]; miR122 inh: -4[16.7 µM]; INS-1E GSIS act: -10; Cneo AK release: -1

What do the screens show for `COc1ccc([C@@H]2[C@@H]3C(=O)N(C(C)(C)C)C(=O)[C@@H]3[C@]3(C)C(=O)N(c4cccc(C)c4)C(=O)N23)cc1`?
Env fusion inh: 36; Rtt109 Vps75: 9; miR122 inh: -4; Cneo AK release: -1; dFosB activator: 5

What do the screens show for `O=C(C[n+]1ccc(CCSc2ccc(F)cc2)cc1)c1ccccc1`?
miR122 inh: -5; Cneo AK release: 2; dFosB activator: 85*

How did Cc1nc2ccc(S(=O)(=O)Nc3ccccc3C)cc2s1 do in these assays?
Rtt109 Vps75: 0; miR122 inh: 127*; INS-1E GSIS act: 3; dFosB activator: -5

How did COc1ccc(CN(C)C[C@@H]2Oc3ccc(NC(=O)Cc4ccccc4)cc3CC(=O)N([C@@H](C)CO)C[C@H]2C)cc1 do in these assays?
INS-1E GSIS act: -7

Results for CCOc1nc(C)ccc1-c1noc(-c2ccccc2OC)n1 ?
Env fusion inh: -141; miR122 inh: -5; Cneo AK release: 4; dFosB activator: -22

Results for Cc1ccnc(NC(=O)Nc2ccc(Br)cc2Cl)c1 ?
Env fusion inh: -253; Rtt109 Vps75: -5; INS-1E GSIS act: 133*; dFosB activator: 2

What do the screens show for `C[C@H](NC(=O)C[C@@H]1C=C[C@H](NC(=O)CN2CCOCC2)[C@@H](CO)O1)c1ccccc1`?
Env fusion inh: 5[16.7 µM]; INS-1E GSIS act: 8; Cneo AK release: 91*

Results for COc1cc2c(cc1OC)C(Nc1ccccc1)=NC(C)(C)C2 ?
Env fusion inh: 21; Rtt109 Vps75: -3; miR122 inh: -6; INS-1E GSIS act: 57*; Cneo AK release: -5; dFosB activator: -2
